This is an account of results in ChEMBL document CHEMBL1135495, “New p-methylsulfonamido phenylethylamine analogues as class III antiarrhythmic agents: design, synthesis, biological assay, and 3D-QSAR analysis” (2002).

The species entered for assay [1] is Cavia porcellus. The assay can be described thus: (§1) Percent change for delaying effective refractory period (ERP) in guinea pig at 10e-5 M concentration. In kind it is functional. The essentials: (§2)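 Isolated atria, left atria preloaded 10 mN and paced at 1 s⁻¹ with square-wave pulses at twice-threshold voltage. ERP was measured by paired electrical stimulation after a 1 h Tyrode's equilibration with washouts every 15 min. Drug was added cumulatively at 15 min intervals, with final concentrations rising geometrically. ERP was read 10 min after each addition.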

The species named for assay [2] is Cavia porcellus. As to the kind of experiment: Percent change in heart rate measured in guinea pig at 10e-5 M concentration. In kind it is functional. The essentials:
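Spontaneously beating right atria, with contractions recorded in parallel to give beating rate. Tissue equilibrated 1 h in Tyrode's, washed every 15 min. Drug was added to the bath cumulatively at 15 min intervals in geometrically increasing final concentrations. The chronotropic effect was read 10 min after each addition.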

The species named for assay [3] is Cavia porcellus. As to the kind of experiment: Percent change of force of constriction measured in guinea pig at 10e-5 M concentration. In kind it is functional. The essentials:
(§3)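 Left atria under 10 mN preload, driven at 1 s⁻¹ by square-wave pulses at twice-threshold voltage. Isometric contractions were recorded via a strain gauge after a 1 h Tyrode's equilibration. Cumulative drug additions were made every 15 min, with final concentrations rising geometrically. The inotropic effect was determined 10 min after each addition.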

The species named for assay [4] is Cavia porcellus. As to the kind of experiment: Effective concentration for delaying effective refractory period (ERP) 10 ms in guinea pig. It is filed as functional. The essentials: as §2
Assay [5] is filed under the species Cavia porcellus. As to the kind of experiment: Percent change of force of constriction measured in guinea pig at 10e-5 M concentration; N means No effect. In kind it is functional. The essentials: as §3
Assay [6] is filed under the species Cavia porcellus. As to the kind of experiment: Percent change of force of constriction measured in guinea pig at 10e-5 M concentration; Nf means No effect. It is filed as functional. The essentials: as §3
For assay [7], the species on record is Cavia porcellus. The assay can be described thus: Percent change for delaying effective refractory period (ERP) in guinea pig at 10e-5 M concentration; N means No effect. It is filed as functional. The essentials: as §2
For assay [8], the species on record is Cavia porcellus. As to the kind of experiment: Effective concentration for delaying effective refractory period (ERP) 10 ms in guinea pig; N means No effect at 10E-5 M. It is filed as functional. The procedure, abridged: as §2
The species named for assay [9] is Cavia porcellus. As to the kind of experiment: No effect was observed for ERP at 10x (10e-5) M concentration; N means No effect at 10E-5 M. In kind it is functional. The essentials:
as §2

The species entered for assay [10] is Cavia porcellus. Described as §1. In kind it is functional, organism-based. The procedure, abridged:
as §2

Molecules are shown by their SMILES.

Consider `CS(=O)(=O)Nc1ccc(CCN(Cc2ccccc2)Cc2ccc(Cl)cc2)cc1`, for which, in the assay filed under Cavia porcellus [1], the “Delta ERP” value was 14.5%. For the same molecule, the “Delta HR” value in the assay filed under Cavia porcellus [2] was found to be 16%. Further, the “Delta FC” value in the assay filed under Cavia porcellus [3] was found to be 25%. In the assay filed under Cavia porcellus [4], the C is 1.05 µM.

On to `CC(=O)N(CCOc1cccc2ccccc12)CCc1ccc(NS(C)(=O)=O)cc1`, for which the “Delta ERP” value in the assay listed under Cavia porcellus [1] is listed as 58.4%. For the same molecule, the “Delta HR” value in the assay listed under Cavia porcellus [2] is given as -46.2%. Further, the “Delta FC” value in the assay listed under Cavia porcellus [3] is -37.9%. In addition, the C in the assay filed under Cavia porcellus [4] came to 0.05 µM.

For `CS(=O)(=O)N(c1ccc(CCN(Cc2ccccc2)Cc2ccccc2)cc1)S(C)(=O)=O`, in the assay filed under Cavia porcellus [1], the “Delta ERP” value is listed as 9.56%. Also, the “Delta HR” value in the assay listed under Cavia porcellus [2] was -16%. Further, the N result in the assay filed under Cavia porcellus [5] was “No effect”. Also, the C in the assay filed under Cavia porcellus [4] worked out at 0.653 µM.

As for `CN(CCOc1cccc2ccccc12)CCc1ccc(N(S(C)(=O)=O)S(C)(=O)=O)cc1`, the “Delta ERP” value in the assay listed under Cavia porcellus [1] is 12%. For the same molecule, in the assay filed under Cavia porcellus [2], the “Delta HR” value was -20.7%. Moreover, in the assay listed under Cavia porcellus [5], the N entry was “No effect”. The same molecule had a C in the assay listed under Cavia porcellus [4] of 0.203 µM.

As to `CS(=O)(=O)Nc1ccc(CCN(CCOc2ccc(NS(C)(=O)=O)cc2)C(=O)c2ccccc2)cc1`, in the assay listed under Cavia porcellus [1], the “Delta ERP” value is listed as 19%. The “Delta HR” value in the assay listed under Cavia porcellus [2] is -28.4%. Further, in the assay listed under Cavia porcellus [3], the “Delta FC” value is 25%. Besides, in the assay filed under Cavia porcellus [4], the C was 0.039 µM.

As to `CN(CCc1ccc(NS(C)(=O)=O)cc1)Cc1ccc2c(c1)OCO2`, in the assay listed under Cavia porcellus [1], the “Delta ERP” value is on record as 6.16%. Also, in the assay filed under Cavia porcellus [2], the “Delta HR” value is -15.3%. Besides, the “Delta FC” value in the assay filed under Cavia porcellus [3] is on record as 17.2%. In addition, in the assay listed under Cavia porcellus [4], the C came to 0.89 µM.

For the molecule `CS(=O)(=O)Nc1ccc(CCN(Cc2ccccc2)Cc2ccccc2)cc1`, the “Delta ERP” value in the assay listed under Cavia porcellus [1] worked out at 16.1%. The “Delta HR” value in the assay filed under Cavia porcellus [2] was -25%. The N result in the assay filed under Cavia porcellus [5] is “No effect”. Moreover, the C in the assay listed under Cavia porcellus [4] turned out to be 0.27 µM.

With `Cc1ccc(CN(C)CCc2ccc(N(S(C)(=O)=O)S(C)(=O)=O)cc2)cc1`, the “Delta ERP” value in the assay listed under Cavia porcellus [1] came to 12.6%. Also, the “Delta HR” value in the assay filed under Cavia porcellus [2] was -15.4%. The “Delta FC” value in the assay filed under Cavia porcellus [3] was -11.8%. Moreover, the C in the assay filed under Cavia porcellus [4] was 0.953 µM.

For `CN(CCc1ccc(N(S(C)(=O)=O)S(C)(=O)=O)cc1)C1CCCCC1`, the “Delta ERP” value in the assay filed under Cavia porcellus [1] turned out to be 6.24%. For the same molecule, in the assay listed under Cavia porcellus [6], the N entry is “No effect”. The “Delta HR” value in the assay listed under Cavia porcellus [2] is on record as -8.36%. Moreover, in the assay listed under Cavia porcellus [4], the C turned out to be 4.39 µM.

Regarding `COc1ccccc1CN(C)CCc1ccc(NS(C)(=O)=O)cc1`, the “Delta ERP” value in the assay listed under Cavia porcellus [1] worked out at 15.6%. Moreover, in the assay filed under Cavia porcellus [2], the “Delta HR” value is -26.7%. Also, in the assay listed under Cavia porcellus [3], the “Delta FC” value is given as 38.3%. In the assay filed under Cavia porcellus [4], this molecule had a C of 0.155 µM.

On to `COc1ccc(CN(CCc2ccc(NS(C)(=O)=O)cc2)C(=O)c2ccccc2)cc1`, for which the “Delta ERP” value in the assay listed under Cavia porcellus [1] turned out to be 6.33%. Moreover, in the assay filed under Cavia porcellus [2], the “Delta HR” value is recorded as -3.7%. Further, the “Delta FC” value in the assay listed under Cavia porcellus [3] was found to be 33.3%. The same molecule came in with a C in the assay filed under Cavia porcellus [4] of 6.18 µM.

For `COc1ccc(CN(CCc2ccc(NS(C)(=O)=O)cc2)C(C)=O)cc1`, the N result in the assay listed under Cavia porcellus [7] and in the assay listed under Cavia porcellus [8] was “No effect” each time. Moreover, in the assay filed under Cavia porcellus [2], the “Delta HR” value is -18.2%. In addition, the “Delta FC” value in the assay filed under Cavia porcellus [3] was determined as 14.3%.

Turning to `CS(=O)(=O)N(c1ccc(CCN(CCOc2cccc3ccccc23)Cc2ccccc2)cc1)S(C)(=O)=O`, the N entry in the assay listed under Cavia porcellus [7] and in the assay listed under Cavia porcellus [9] was “No effect” in each case. For the same molecule, the “Delta HR” value in the assay listed under Cavia porcellus [2] was -17.9%. Further, the “Delta FC” value in the assay listed under Cavia porcellus [3] amounted to 25%.

`CS(=O)(=O)Nc1ccc(CCN(CCOc2cccc3ccccc23)C(=O)c2ccccc2)cc1`: the “Delta ERP” value in the assay filed under Cavia porcellus [1] is on record as 5.33%. Further, in the assay filed under Cavia porcellus [2], the “Delta HR” value is recorded as -20%. Moreover, the “Delta FC” value in the assay listed under Cavia porcellus [3] is given as 33.3%. The same molecule returned a C in the assay listed under Cavia porcellus [4] of 8.67 µM.

As to `CS(=O)(=O)Nc1ccc(CCN(CCOc2ccc(NS(C)(=O)=O)cc2)Cc2ccccc2)cc1`, the “Delta ERP” value in the assay filed under Cavia porcellus [1] is 17.5%. In the assay listed under Cavia porcellus [2], the “Delta HR” value was -32%. Further, the “Delta FC” value in the assay filed under Cavia porcellus [3] is reported as 24.8%. Also, the C in the assay listed under Cavia porcellus [4] is 0.016 µM.

For `CS(=O)(=O)Nc1ccc(CCN(CCOc2ccc(NS(C)(=O)=O)cc2)S(C)(=O)=O)cc1`, the N entry in the assay listed under Cavia porcellus [8] and in the assay listed under Cavia porcellus [10] was “No effect at 10E-5 M” each time. Further, in the assay filed under Cavia porcellus [2], the “Delta HR” value is reported as -18.8%. Also, the “Delta FC” value in the assay filed under Cavia porcellus [3] came to 16.7%.

As to `CN(CCc1ccc(NS(C)(=O)=O)cc1)Cc1ccc(Cl)cc1`, in the assay listed under Cavia porcellus [1], the “Delta ERP” value worked out at 7.06%. In addition, the “Delta HR” value in the assay listed under Cavia porcellus [2] was -14.5%. Also, the “Delta FC” value in the assay filed under Cavia porcellus [3] is 8.33%. The C in the assay listed under Cavia porcellus [4] was 2.24 µM.

Take `CC(=O)N(CCOc1ccc(NS(C)(=O)=O)cc1)CCc1ccc(NS(C)(=O)=O)cc1`: in the assay filed under Cavia porcellus [1], the “Delta ERP” value was determined as 16.9%. Also, the “Delta HR” value in the assay filed under Cavia porcellus [2] is recorded as -20.6%. In the assay listed under Cavia porcellus [3], the “Delta FC” value was 17.5%. The molecule also showed a C in the assay listed under Cavia porcellus [4] of 0.021 µM.
